We go through three compounds from ChEMBL document CHEMBL1147738, “Potent and selective mitogen-activated protein kinase kinase (MEK) 1,2 inhibitors. 1. 4-(4-bromo-2-fluorophenylamino)-1- methylpyridin-2(1H)-ones” (J Med Chem, 2006).

A short description of data set [1]: Half life in rat at 1 mg/kg, iv. It is filed as ADME, organism-based. Also noted: dose 1 mg/kg, route intravenous. The note with it: Sprague-Dawley, in vivo. A digest of the protocol: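 Male Sprague Dawley rats (6-10 weeks), fed ad lib, dosed IV at 1 mg/kg (1 mg/mL in 10% DMSO/90% normal saline, 1 mL/kg). Tail-vein EDTA blood sampled 1, 5, 15, 30 min and 1, 2, 4, 8, 12, 24 h. Plasma analysed by LC/MS/MS after methanol protein precipitation, range 9 ng/mL to 20 µg/mL. Parameters derived by non-compartmental analysis.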

Data set [2] can be described thus: Clearance in presence of human hepatocytes. It is filed as ADME, cell-based, Liver, Hepatocyte. In outline: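 Human hepatocytes (fresh or cryopreserved) diluted to 2 x 10⁶ viable cells/mL in supplemented Krebs-Henseleit buffer pH 7.3, mixed 1:1 with 2 µM compound working solution. Incubated at 37 °C, 5% CO₂, duplicates, one plate per timepoint. Quenched with labetalol internal standard and centrifuged; compound remaining measured by LC-MS/MS (ESI+, MRM).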

The target of data set [3] is MAP kinase-activated protein kinase 2 (Homo sapiens) (UniProt P49137). The data set is described as follows: Inhibition of MAPKAP-K2 at 10 uM. In outline: (§1)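 Kinase panel run at Upstate (Dundee). Each compound was tested at 10 µM against each enzyme and reported as % inhibition.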
Chain of MAP kinase-activated protein kinase 2 (Homo sapiens) (P49137 whole entry, looked up): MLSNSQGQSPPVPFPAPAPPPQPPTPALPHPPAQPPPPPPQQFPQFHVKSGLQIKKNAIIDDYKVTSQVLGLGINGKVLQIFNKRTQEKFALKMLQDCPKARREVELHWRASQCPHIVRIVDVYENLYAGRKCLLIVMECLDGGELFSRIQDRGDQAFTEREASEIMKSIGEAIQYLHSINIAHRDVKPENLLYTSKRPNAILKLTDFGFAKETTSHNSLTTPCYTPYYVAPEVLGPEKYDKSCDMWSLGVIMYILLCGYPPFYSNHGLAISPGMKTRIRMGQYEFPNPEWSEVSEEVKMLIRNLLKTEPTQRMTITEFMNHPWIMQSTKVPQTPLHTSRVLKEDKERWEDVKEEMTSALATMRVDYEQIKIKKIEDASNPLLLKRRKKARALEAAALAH
The target of data set [4] is Rho-associated protein kinase 2 (Homo sapiens) (UniProt O75116). The data set is described as follows: Inhibition of ROCK 2 at 10 uM. In outline: as §1
Chain of Rho-associated protein kinase 2 (Homo sapiens) (O75116 whole entry, looked up): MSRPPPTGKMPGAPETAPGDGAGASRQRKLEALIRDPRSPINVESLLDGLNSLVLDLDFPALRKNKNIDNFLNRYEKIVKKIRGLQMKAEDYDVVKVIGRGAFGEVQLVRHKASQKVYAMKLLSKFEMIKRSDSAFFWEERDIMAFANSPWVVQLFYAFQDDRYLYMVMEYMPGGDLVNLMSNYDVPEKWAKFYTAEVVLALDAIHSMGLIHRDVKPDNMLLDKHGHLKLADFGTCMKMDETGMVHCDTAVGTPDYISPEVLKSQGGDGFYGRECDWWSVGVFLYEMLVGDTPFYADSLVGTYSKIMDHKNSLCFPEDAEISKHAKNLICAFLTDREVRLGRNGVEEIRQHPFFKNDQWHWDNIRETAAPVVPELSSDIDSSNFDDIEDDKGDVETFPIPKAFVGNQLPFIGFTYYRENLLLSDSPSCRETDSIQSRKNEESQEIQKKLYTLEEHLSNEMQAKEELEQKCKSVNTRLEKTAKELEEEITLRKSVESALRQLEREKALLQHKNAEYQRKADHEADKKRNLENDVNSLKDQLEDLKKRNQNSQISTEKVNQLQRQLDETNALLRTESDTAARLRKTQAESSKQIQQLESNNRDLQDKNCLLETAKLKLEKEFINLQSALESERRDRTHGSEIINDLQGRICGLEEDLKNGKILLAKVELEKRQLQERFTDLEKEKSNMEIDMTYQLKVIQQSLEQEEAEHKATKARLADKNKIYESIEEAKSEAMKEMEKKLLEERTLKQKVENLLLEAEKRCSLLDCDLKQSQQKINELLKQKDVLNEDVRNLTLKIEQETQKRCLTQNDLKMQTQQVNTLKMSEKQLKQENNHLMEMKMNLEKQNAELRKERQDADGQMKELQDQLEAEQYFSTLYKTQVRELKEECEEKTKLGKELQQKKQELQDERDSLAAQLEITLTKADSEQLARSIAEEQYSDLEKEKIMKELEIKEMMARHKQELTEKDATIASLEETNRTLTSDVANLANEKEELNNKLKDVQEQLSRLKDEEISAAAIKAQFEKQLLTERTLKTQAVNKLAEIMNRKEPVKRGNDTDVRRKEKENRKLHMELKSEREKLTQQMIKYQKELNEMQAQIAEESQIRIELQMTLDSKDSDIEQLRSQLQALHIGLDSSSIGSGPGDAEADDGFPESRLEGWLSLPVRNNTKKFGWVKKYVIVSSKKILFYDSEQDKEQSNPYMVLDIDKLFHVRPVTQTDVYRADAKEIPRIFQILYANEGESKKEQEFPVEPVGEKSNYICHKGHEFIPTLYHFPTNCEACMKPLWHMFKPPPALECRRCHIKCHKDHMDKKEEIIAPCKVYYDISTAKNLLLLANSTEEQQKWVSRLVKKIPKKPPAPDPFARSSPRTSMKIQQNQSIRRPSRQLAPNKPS
The target of data set [5] is Mitogen-activated protein kinase 14 (Homo sapiens) (UniProt Q16539). The experiment in a line: Inhibition of SAPK2a/p38 at 10 uM. In outline:
as §1

Data set [6] deals with Cyclin-dependent kinase 2/cyclin A (Homo sapiens) (UniProt P24941+P20248+P78396). The experiment in a line: Inhibition of CDK2/cyclin A at 10 uM. It is filed as protein-complex assay. In outline:
as §1

The target of data set [7] is Protein kinase C alpha type (Homo sapiens) (UniProt P17252). The experiment in a line: Inhibition of PKCa at 10 uM. A digest of the protocol:
as §1

Data set [8] addresses T1, Lymphokine-activated killer T-cell-originated protein kinase (Homo sapiens) (UniProt Q96KB5).
T1 sequence (whole entry): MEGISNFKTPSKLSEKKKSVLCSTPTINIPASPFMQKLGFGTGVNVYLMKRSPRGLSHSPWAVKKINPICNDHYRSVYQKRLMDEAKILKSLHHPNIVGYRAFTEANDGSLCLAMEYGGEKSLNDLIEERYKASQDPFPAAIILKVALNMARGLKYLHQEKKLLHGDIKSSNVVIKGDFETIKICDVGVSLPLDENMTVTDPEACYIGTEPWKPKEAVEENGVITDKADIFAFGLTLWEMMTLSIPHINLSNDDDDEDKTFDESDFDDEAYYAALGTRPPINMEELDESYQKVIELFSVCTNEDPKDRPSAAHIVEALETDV
The experiment in a line: Inhibition of PBK at 10 uM. A digest of the protocol:
as §1

In data set [9] the test system is Malme-3M. The experiment in a line: Inhibition of basal ERK phosphorylation in Malme-3M cells. It is filed as functional, Homo sapiens.
Data set [10] deals with Dual specificity mitogen-activated protein kinase kinase 1 (Homo sapiens, UniProt Q02750). The data set is described as follows: Inhibitory activity against MEK1.
Chain of Dual specificity mitogen-activated protein kinase kinase 1 (Q02750 whole entry): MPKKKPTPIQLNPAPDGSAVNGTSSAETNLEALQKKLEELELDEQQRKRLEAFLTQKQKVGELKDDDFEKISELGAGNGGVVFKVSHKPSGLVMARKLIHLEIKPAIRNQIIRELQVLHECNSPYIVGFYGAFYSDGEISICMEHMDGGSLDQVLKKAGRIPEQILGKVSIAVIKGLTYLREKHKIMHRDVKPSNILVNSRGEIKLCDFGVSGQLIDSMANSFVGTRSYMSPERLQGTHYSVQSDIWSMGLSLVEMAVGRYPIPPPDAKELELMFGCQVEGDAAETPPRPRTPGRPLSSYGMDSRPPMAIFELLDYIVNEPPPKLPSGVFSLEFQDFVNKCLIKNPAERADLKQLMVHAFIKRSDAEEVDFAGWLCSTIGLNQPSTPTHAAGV

Chain of Mitogen-activated protein kinase 14 (Homo sapiens) (Q16539 whole entry): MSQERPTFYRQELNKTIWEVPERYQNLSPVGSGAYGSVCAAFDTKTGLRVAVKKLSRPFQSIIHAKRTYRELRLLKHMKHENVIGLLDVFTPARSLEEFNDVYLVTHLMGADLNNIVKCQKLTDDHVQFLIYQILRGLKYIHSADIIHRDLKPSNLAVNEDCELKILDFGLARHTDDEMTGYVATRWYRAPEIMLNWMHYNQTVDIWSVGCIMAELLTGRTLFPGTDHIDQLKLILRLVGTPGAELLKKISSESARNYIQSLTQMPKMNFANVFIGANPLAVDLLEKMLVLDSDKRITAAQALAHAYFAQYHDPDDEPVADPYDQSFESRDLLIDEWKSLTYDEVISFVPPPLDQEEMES

One may read the half-life as how long it takes for the measured level to halve. In general, inhibition refers to the change of the read-out against control, counted positive when it falls. In the case of `CCONC(=O)c1cn(C)c(=O)c(C)c1Nc1ccc(Br)cc1F`, the half-life in data set [1] was 2.5 h. In addition, in data set [2], the CLhep predicted is 5 mL/min/kg. Besides, the inhibition was 14% in data set [3]; 13% in data set [4]; -3% in data set [5]; 20% in data set [6]; 7% in data set [7]; 3% in data set [8]. Moreover, the Activity in [9] turned out to be 10.6 nM.

Broadly, the IC50 is the concentration that gives 50% inhibition. Take `CONC(=O)c1cn(C)c(=O)c(C)c1Nc1ccc(Br)cc1F`: the half-life in data set [1] was 3.5 h. For the same compound, the CLhep predicted in data set [2] is 5 mL/min/kg. This compound also had a concentration for half-maximal inhibition (IC50) in data set [10] of 105 nM. Also, the inhibition was 1% in data set [3]; 10% in data set [4]; 3% in data set [5]; 8% in data set [6]; 0% in data set [7]; -4% in [8]. In addition, the Activity in data set [9] came out at 39 nM.

Compound `Cc1c(Nc2ccc(Br)cc2F)c(C(=O)NOCCO)cn(C)c1=O` had a half-life in data set [1] of 1.6 h. Also, the CLhep predicted in data set [2] was 6 mL/min/kg. In data set [10], this compound came in with an IC50 of 18 nM. The inhibition was 8% in data set [3]; 13% in data set [4]; 20% in [5]; 9% in [6]; -3% in data set [7]; -8% in data set [8]. For the same compound, in [9], the Activity was 2 nM.
